Test results from ChEMBL document CHEMBL3297682, “Synthesis and anticancer activity of γ-(triazolyl ethylidene)butenolides and polyfunctional pyrrolinones” (Eur J Med Chem, 2014).
pIC50: −log10 of the molar value. The source made the active and inactive calls. The calls are words filed in the database; no cut-off is given here.

Tests used:
MDA-MB-231 [1] = experiment: Induction of cell cycle arrest in human MDA-MB-231 cells assessed as accumulation at subG1 phase at IC50 concentration measured after 24 hrs by propidium iodide staining based flow cytometry; format: functional
Summary of the method: (§1)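 1×10^6 cells seeded in six-well plates and treated 24 h. Floating and trypsinized adherent cells pooled and fixed in 70% ethanol. Cells washed in PBS, then stained 30 min at room temperature in the dark with 30 µg/mL propidium iodide in PBS containing RNase A. DNA content measured by flow cytometry.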

MDA-MB-231 [2] = experiment: Induction of apoptosis in human MDA-MB-231 cells assessed as late apoptotic cells compound treated 1 hr post 10 mM ROS inhibitor NAC addition measured after 24 hrs by Annexin-V/PI staining based flow cytometry (reference value: 2.91%); format: functional
MDA-MB-231 [3] = experiment: Induction of apoptosis in human MDA-MB-231 cells assessed as late apoptotic cells measured after 24 hrs by Annexin-V/PI staining based flow cytometry (reference value: 2.91%); format: functional
MDA-MB-231 [4] = experiment: Induction of apoptosis in human MDA-MB-231 cells assessed as necrotic cells at 11 uM measured after 24 hrs by Annexin-V/PI staining based flow cytometry (reference value: 2.24%); format: functional
Summary of the method: (§2)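 MDA-MB-231 cells (1×10^6) seeded in six-well plates, grown overnight, then exposed 24 h to 11 or 22 µM. Cells trypsinized, washed in PBS, stained with Annexin-V-FITC and propidium iodide using a kit, and analysed by flow cytometry. Compared with untreated vehicle control.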

HCT-116 [5] = experiment: Antiproliferative activity against human HCT116 cells after 24 hrs by MTT assay; format: functional, cell-based; details: HCT-116, 24 h
Summary of the method: (§3)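 1×10^4 cells/well seeded in DMEM with 10% FBS and antibiotic-antimycotic, grown 24 h at 37 °C under 5% CO2. Compounds diluted in phenol red-free DMEM with 2% FBS and given for 24 h, with vehicle control. MTT (5 mg/mL, 20 µL) added for 3 h. Formazan dissolved in DMSO, absorbance read at 570 nm. IC50 is the concentration giving 50% growth inhibition.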

U-937 [6] = experiment: Antiproliferative activity against human U937 cells after 24 hrs by MTT assay; format: functional, cell-based; details: U-937, 24 h; summary of the method: as §3
MDA-MB-231 [7] = experiment: Induction of apoptosis in human MDA-MB-231 cells assessed as viable cells compound treated 1 hr post 10 mM ROS inhibitor NAC addition measured after 24 hrs by Annexin-V/PI staining based flow cytometry (reference value: 84.94%); format: functional
MDA-MB-231 [8] = experiment: Induction of apoptosis in human MDA-MB-231 cells assessed as viable cells at 22 uM measured after 24 hrs by Annexin-V/PI staining based flow cytometry (reference value: 71.87%); format: functional; details: MDA-MB-231, 24 h, read-out: Activity; summary of the method: as §2
MDA-MB-231 [9] = experiment: Induction of apoptosis in human MDA-MB-231 cells assessed as early apoptotic cells measured after 24 hrs by Annexin-V/PI staining based flow cytometry (reference value: 11.31%); format: functional
MDA-MB-231 [10] = experiment: Induction of apoptosis in human MDA-MB-231 cells assessed as viable cells at 11 uM measured after 24 hrs by Annexin-V/PI staining based flow cytometry (reference value: 71.87%); format: functional; details: MDA-MB-231, 24 h, read-out: Activity; summary of the method: as §2
MDA-MB-231 [11] = experiment: Induction of apoptosis in human MDA-MB-231 cells assessed as viable cells measured after 24 hrs by Annexin-V/PI staining based flow cytometry (reference value: 84.94%); format: functional
MDA-MB-231 [12] = experiment: Antiproliferative activity against human MDA-MB-231 cells after 24 hrs by MTT assay; format: functional, cell-based; details: MDA-MB-231, 24 h; summary of the method: as §3
MDA-MB-231 [13] = experiment: Induction of apoptosis in human MDA-MB-231 cells assessed as necrotic cells at 22 uM measured after 24 hrs by Annexin-V/PI staining based flow cytometry (reference value: 2.24%); format: functional; summary of the method: as §2
MDA-MB-231 [14] = experiment: Induction of apoptosis in human MDA-MB-231 cells assessed as early apoptotic cells at 11 uM measured after 24 hrs by Annexin-V/PI staining based flow cytometry (reference value: 19.77%); format: functional; summary of the method: as §2
MDA-MB-231 [15] = experiment: Induction of apoptosis in human MDA-MB-231 cells assessed as early apoptotic cells at 22 uM measured after 24 hrs by Annexin-V/PI staining based flow cytometry (reference value: 19.77%); format: functional; summary of the method: as §2
MDA-MB-231 [16] = experiment: Induction of apoptosis in human MDA-MB-231 cells assessed as necrotic cells measured after 24 hrs by Annexin-V/PI staining based flow cytometry (reference value: 0.84%); format: functional
HEK293 = experiment: Cytotoxicity against human HEK293 cells after 24 hrs by MTT assay; format: cell-based; details: HEK293, 24 h; summary of the method: as §3
MDA-MB-231 [17] = experiment: Induction of apoptosis in human MDA-MB-231 cells assessed as necrotic cells measured compound treated 1 hr post 10 mM ROS inhibitor NAC addition measured after 24 hrs by Annexin-V/PI staining based flow cytometry (reference value: 0.84%); format: functional
U-937 [18] = experiment: Induction of cell cycle arrest in human U937 cells assessed as accumulation at subG1 phase at IC50 concentration measured after 24 hrs by propidium iodide staining based flow cytometry; format: functional; summary of the method: as §1
MDA-MB-231 [19] = experiment: Induction of apoptosis in human MDA-MB-231 cells assessed as late apoptotic cells at 11 uM measured after 24 hrs by Annexin-V/PI staining based flow cytometry (reference value: 6.11%); format: functional; summary of the method: as §2
MCF7 [20] = experiment: Antiproliferative activity against human MCF7 cells after 24 hrs by MTT assay; format: functional, cell-based; details: MCF7, 24 h; summary of the method: as §3
PC-3 [21] = experiment: Induction of cell cycle arrest in human PC3 cells assessed as accumulation at subG1 phase at IC50 concentration measured after 24 hrs by propidium iodide staining based flow cytometry; format: functional; summary of the method: as §1
HCT-116 [22] = experiment: Induction of cell cycle arrest in human HCT116 cells assessed as accumulation at subG1 phase at IC50 concentration measured after 24 hrs by propidium iodide staining based flow cytometry; format: functional; summary of the method: as §1
MDA-MB-231 [23] = experiment: Increase in phosphorylated p38 level in human MDA-MB-231 cells after 24 hrs by western blot analysis; format: functional, cell-based
Summary of the method: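 MDA-MB-231 cells (1×10^6) seeded 24 h, then treated 24 h at 11 and 22 µM. Cells lysed in ice-cold RIPA and protein measured by Bradford. 40 µg protein run on SDS-PAGE and transferred to PVDF. Membranes blocked with 1% BSA, probed overnight at 4 °C for p-p38 and total p38, then with HRP secondary for 2 h.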

MDA-MB-231 [24] = experiment: Induction of apoptosis in human MDA-MB-231 cells assessed as late apoptotic cells at 22 uM measured after 24 hrs by Annexin-V/PI staining based flow cytometry (reference value: 6.11%); format: functional; summary of the method: as §2
PC-3 [25] = experiment: Antiproliferative activity against human PC3 cells after 24 hrs by MTT assay; format: functional, cell-based; details: PC-3, 24 h; summary of the method: as §3
MDA-MB-231 [26] = experiment: Effect on phosphorylated p38 level in human MDA-MB-231 cells at 11 uM after 24 hrs by western blot analysis pretreated with ROS inhibitor NAC; format: functional, cell-based
Summary of the method: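 MDA-MB-231 cells pretreated with NAC, then exposed to compound at 11 µM for 24 h. Lysates in RIPA quantified by Bradford. 40 µg protein resolved by SDS-PAGE and blotted to PVDF. Membranes blocked with 1% BSA, probed overnight at 4 °C for phospho-p38 and p38, then with HRP secondary.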

MCF7 [27] = experiment: Induction of cell cycle arrest in human MCF7 cells assessed as accumulation at subG1 phase at IC50 concentration measured after 24 hrs by propidium iodide staining based flow cytometry; format: functional; summary of the method: as §1
MDA-MB-231 [28] = experiment: Induction of apoptosis in human MDA-MB-231 cells assessed as early apoptotic cells compound treated 1 hr post 10 mM ROS inhibitor NAC addition measured after 24 hrs by Annexin-V/PI staining based flow cytometry (reference value: 11.31%); format: functional
MDA-MB-231 [29] = experiment: Induction of reactive oxygen species production in human MDA-MB-231 cells after 24 hrs by DCFH-DA dye based flow cytometry; format: functional, cell-based
Summary of the method: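 MDA-MB-231 cells (1×10^6) seeded 24 h in six-well plates, then treated 24 h. Cells harvested, washed in PBS and fixed in absolute methanol. Cells resuspended in PBS with 15 µg/mL DCFH-DA for 30 min in the dark, then pelleted, taken up in PBS, and fluorescence read by flow cytometry.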

COC1=C(OC)C(O)(CCn2cc(-c3ccc(C(C)(C)C)cc3)nn2)NC1=O (stereo not given)
Activity (MDA-MB-231 [1]): Active | Activity (MDA-MB-231 [2]): 3.61% | Activity (MDA-MB-231 [3]): 10.98% | Activity (MDA-MB-231 [4]): 1.48% | pIC50 (HCT-116 [5]): 4.30 | pIC50 (U-937 [6]): < 4.00 | Activity (MDA-MB-231 [7]): 81.36% | viability at 22 µM (MDA-MB-231 [8]): 48.8% | Activity (MDA-MB-231 [9]): 32.05% | viability at 11 µM (MDA-MB-231 [10]): 67.8% | Activity (MDA-MB-231 [11]): 56.21% | pIC50 (MDA-MB-231 [12]): 4.95 | Activity (MDA-MB-231 [13]): 2.35% | Activity (MDA-MB-231 [14]): 27.35% | Activity (MDA-MB-231 [15]): 41.92% | Activity (MDA-MB-231 [16]): 0.76% | pIC50 (HEK293): 4.21 | Activity (MDA-MB-231 [17]): 1.112% | Activity (U-937 [18]): Active | Activity (MDA-MB-231 [19]): 3.38% | pIC50 (MCF7 [20]): < 4.00 | Activity (PC-3 [21]): Active | Activity (HCT-116 [22]): Active | Activity (MDA-MB-231 [23]): Dose-dependent effect | Activity (MDA-MB-231 [24]): 6.95% | pIC50 (PC-3 [25]): 4.52 | Activity (MDA-MB-231 [26]): inactive | Activity (MCF7 [27]): Active | Activity (MDA-MB-231 [28]): 13.91% | Activity (MDA-MB-231 [29]): Active
